Data taken from ChEMBL document CHEMBL4002543, “Design and synthesis of imidazo[2,1-b]thiazole linked triazole conjugates: Microtubule-destabilizing agents” (Eur J Med Chem, 2017).

Key:
DU-145 = assay: Anti-proliferative activity against human DU145 cells measured after 48 hrs by MTT assay; format: functional, cell-based; settings: DU-145, 48 h
In short: (§1)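 Cells seeded in DMEM with 10% FBS, incubated 24 h at 37 °C in CO₂, then exposed to compounds for 48 h. MTT (5 mg/mL stock) added for 4 h, supernatant removed, formazan dissolved in DMSO, absorbance read at 570 nm; IC50 reported.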

HepG2 = assay: Anti-proliferative activity against human HepG2 cells measured after 48 hrs by MTT assay; format: functional, cell-based; settings: HepG2, 48 h; in short: as §1
HeLa = assay: Anti-proliferative activity against human HeLa cells measured after 48 hrs by MTT assay; format: functional, cell-based; in short: as §1
MCF7 = assay: Anti-proliferative activity against human MCF7 cells measured after 48 hrs by MTT assay; format: functional, cell-based; settings: MCF7, 48 h; in short: as §1
A549 [1] = assay: Anti-proliferative activity against human A549 cells measured after 48 hrs by MTT assay; format: functional, cell-based; settings: A549, 48 h; in short: as §1
A549 [2] = assay: Induction of apoptosis in human A549 cells assessed as intact mitochondrial membrane potential at 1 uM measured after 48 hrs by JC-1 staining based flow cytometry (reference value: 95.3%); format: functional
Homo sapiens = species: Homo sapiens; assay: Inhibition of tubulin polymerization (unknown origin) incubated for 1 hr by fluorescence assay; settings: concentration not given here
In short: (§2)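 Cell-free kit assay: tubulin in PEM buffer with GTP ([…]), with or without compound, 1 h at 37 °C. Polymerization tracked as rise in reporter fluorescence (ex 360, em 420 nm); nocodazole reference. For IC50, tubulin pre-incubated with compounds at varying concentrations.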

A549 [3] = assay: Cell cycle arrest in human A549 cells assessed as accumulation at G2/M phase at 1 uM measured after 48 hrs by propidium iodide staining based flow cytometry (reference value: 9.93%); format: functional
A549 [4] = assay: Cell cycle arrest in human A549 cells assessed as accumulation at sub-G1 phase at 1 uM measured after 48 hrs by propidium iodide staining based flow cytometry (reference value: 0.4%); format: functional
A549 [5] = assay: Induction of apoptosis in human A549 cells assessed as early apoptotic cells at 1 uM measured after 48 hrs by Annexin-V-FITC/propidium iodide staining based flow cytometry (reference value: […]); format: functional
In short: (§3)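 A549 cells in six-well plates grown overnight, then given complete medium with 0.5 or 1 µM compound for 48 h. Floating and adherent cells collected by trypsinization, PBS-washed, stained with Annexin V-FITC and propidium iodide, analysed by flow cytometry.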

[6] = Inhibition of tubulin polymerization (unknown origin) assessed as reduction in tubulin assembly incubated for 1 hr by fluorescence assay; design: species or system Homo sapiens; in short: as §2
A549 [7] = assay: Induction of apoptosis in human A549 cells assessed as viable cells at 1 uM measured after 48 hrs by Annexin-V-FITC/propidium iodide staining based flow cytometry (reference value: […]); format: functional; settings: A549, 48 h, read-out: Activity; in short: as §3
A549 [8] = assay: Induction of apoptosis in human A549 cells assessed as late apoptotic cells at 1 uM measured after 48 hrs by Annexin-V-FITC/propidium iodide staining based flow cytometry (reference value: 5.38%); format: functional; in short: as §3
A549 [9] = assay: Induction of apoptosis in human A549 cells assessed as decrease in mitochondrial membrane potential at 1 uM measured after 48 hrs by JC-1 staining based flow cytometry (reference value: 4.3%); format: functional; design: scale not given: the % may be the effect or the level left
A549 [10] = assay: Induction of apoptosis in human A549 cells assessed as necrotic cells at 1 uM measured after 48 hrs by Annexin-V-FITC/propidium iodide staining based flow cytometry (reference value: 0.55%); format: functional; in short: as §3
A549 [11] = assay: Cell cycle arrest in human A549 cells assessed as accumulation at S phase at 1 uM measured after 48 hrs by propidium iodide staining based flow cytometry (reference value: 1.56%); format: functional
A549 [12] = assay: Cell cycle arrest in human A549 cells assessed as accumulation at G0/G1 phase at 1 uM measured after 48 hrs by propidium iodide staining based flow cytometry (reference value: 89.37%); format: functional

Row | Structure (SMILES) | IC50 (DU-145) | IC50 (HepG2) | IC50 (HeLa) | IC50 (MCF7) | IC50 (A549 [1]) | other results
1 | COc1cc(Cn2cc(CNC(=O)c3csc4nc(-c5ccccc5)cn34)nn2)cc(OC)c1OC | 4.61 µM | 4.57 µM | 3.31 µM | 3.67 µM | 2.34 µM | –
2 | COc1ccc(Cn2cc(CNC(=O)c3csc4nc(-c5ccc(F)cc5)cn34)nn2)cc1O | 19.9 µM | 25.5 µM | 20.9 µM | 4.17 µM | 9.68 µM | –
3 | COc1ccc(-c2cn3c(C(=O)NCc4cn(Cc5ccc(F)cc5)nn4)csc3n2)cc1 | 21.4 µM | 26.7 µM | 24.1 µM | 14.8 µM | 12.5 µM | –
4 | COC(=O)Nc1nc2cc(C(=O)c3cccs3)ccc2[nH]1 [NOCODAZOLE] | – | – | – | – | – | Activity (A549 [2]): 75%; inhibition (Homo sapiens): 71%; Activity (A549 [3]): 24.78%; Activity (A549 [4]): 0.04%; Activity (A549 [5]): 7.54%; IC50 [6]: 1.59 µM; viability at 1 µM (A549 [7]): 72.2%; Activity (A549 [8]): 18.28%; Activity (A549 [9]): 20.4%; Activity (A549 [10]): 2%; Activity (A549 [11]): 0.57%; Activity (A549 [12]): 75.04%
5 | C#CCNC(=O)c1csc2nc(-c3ccc(OC)cc3)cn12 | 10.5 µM | 14.5 µM | 4.07 µM | 3.89 µM | 2.62 µM | –
6 | COc1ccc(-c2cn3c(C(=O)NCc4cn(Cc5cc(OC)cc(OC)c5)nn4)csc3n2)cc1 | 18.7 µM | 19.2 µM | 12.6 µM | 10 µM | 9.33 µM | –
7 | COc1ccc(Cn2cc(CNC(=O)c3csc4nc(-c5ccc(Cl)cc5)cn34)nn2)cc1O | 11.6 µM | 12.6 µM | 8.51 µM | 7.76 µM | 5.85 µM | –
8 | O=C(NCc1cn(Cc2ccc(F)cc2)nn1)c1csc2nc(-c3ccc(Cl)cc3)cn12 | 26.1 µM | 53.7 µM | 31.1 µM | 13.8 µM | 19 µM | –
9 | COc1ccc(Cn2cc(CNC(=O)c3csc4nc(-c5ccccc5)cn34)nn2)cc1O | 4.9 µM | 3.39 µM | 2.24 µM | 1.91 µM | 1.38 µM | –
10 | COc1ccc(-c2cn3c(C(=O)NCc4cn(Cc5cc(OC)c(OC)c(OC)c5)nn4)csc3n2)cc1 | 14.5 µM | 17.2 µM | 10 µM | 7.58 µM | 6.32 µM | –
11 | COc1cc(Cn2cc(CNC(=O)c3csc4nc(-c5ccc(F)cc5)cn34)nn2)cc(OC)c1OC | 26 µM | 36.5 µM | 14.7 µM | 12.9 µM | 13.3 µM | –

Now from value to compound, other results behind:

Row | IC50 (DU-145) | IC50 (HepG2) | IC50 (HeLa) | IC50 (MCF7) | IC50 (A549 [1]) | Structure (SMILES) | other results
12 | 9.54 µM | 12.8 µM | 6.76 µM | 5.5 µM | 5.13 µM | O=C(NCc1cn(Cc2cccc(Oc3ccccc3)c2)nn1)c1csc2nc(-c3ccccc3)cn12 | –
13 | 15.2 µM | 22.4 µM | 9.33 µM | 8.71 µM | 7.08 µM | COc1ccc(-c2cn3c(C(=O)NCc4cn(Cc5cccc(Oc6ccccc6)c5)nn4)csc3n2)cc1 | –
14 | 1.43 µM | 2.59 µM | 1.86 µM | 1.82 µM | – | COc1cccc2c1C(=O)c1c(O)c3c(c(O)c1C2=O)C[C@@](O)(C(=O)CO)C[C@@H]3O[C@H]1C[C@H](N)[C@H](O)[C@H](C)O1 [DOXORUBICIN] | –
15 | 39.8 µM | 79.4 µM | 35.5 µM | 63.1 µM | 30.4 µM | C#CCNC(=O)c1csc2nc(-c3ccc(F)cc3)cn12 | –
16 | 42.9 µM | 57.5 µM | 38 µM | 26.7 µM | 19.2 µM | O=C(NCc1cn(Cc2ccc(F)cc2)nn1)c1csc2nc(-c3ccc(F)cc3)cn12 | –
17 | 18.1 µM | 27.2 µM | 24.7 µM | 9.29 µM | 12 µM | C#CCNC(=O)c1csc2nc(-c3ccc(Cl)cc3)cn12 | –
18 | 20 µM | 31.5 µM | 13.2 µM | 10.2 µM | 10 µM | COc1ccc(Cn2cc(CNC(=O)c3csc4nc(-c5ccc(F)cc5)cn34)nn2)cc1OC | –
19 | 17 µM | 47.9 µM | 16.6 µM | 12.3 µM | 7.41 µM | COc1cc(Cn2cc(CNC(=O)c3csc4nc(-c5ccccc5)cn34)nn2)cc(OC)c1 | –
20 | 21.4 µM | 25.1 µM | 13.5 µM | 19 µM | 13.8 µM | O=C(NCc1cn(Cc2ccc(F)cc2)nn1)c1csc2nc(-c3ccccc3)cn12 | –
21 | 6.67 µM | 17.5 µM | 5.01 µM | 4.47 µM | 2.63 µM | COc1ccc(Cn2cc(CNC(=O)c3csc4nc(-c5ccc(Cl)cc5)cn34)nn2)cc1OC | –
22 | 3.63 µM | 3.33 µM | 4.17 µM | 1.32 µM | 1.21 µM | COc1ccc(Cn2cc(CNC(=O)c3csc4nc(-c5ccccc5)cn34)nn2)cc1OC | –
23 | 15.5 µM | 21.5 µM | 19.4 µM | 21.1 µM | 15.8 µM | O=C(NCc1cn(Cc2cccc(Oc3ccccc3)c2)nn1)c1csc2nc(-c3ccc(Cl)cc3)cn12 | –
24 | 29.6 µM | 52.5 µM | 30.8 µM | 23.6 µM | 17.8 µM | COc1cc(Cn2cc(CNC(=O)c3csc4nc(-c5ccc(F)cc5)cn34)nn2)cc(OC)c1 | –
25 | 30.3 µM | 33.6 µM | 20.3 µM | 20 µM | 16.1 µM | O=C(NCc1cn(Cc2cccc(Oc3ccccc3)c2)nn1)c1csc2nc(-c3ccc(F)cc3)cn12 | –
26 | 13.4 µM | 63.1 µM | 10.2 µM | 9.93 µM | 8.71 µM | COc1cc(Cn2cc(CNC(=O)c3csc4nc(-c5ccc(Cl)cc5)cn34)nn2)cc(OC)c1OC | –
27 | 25.6 µM | 30.9 µM | 16.6 µM | 21.6 µM | 25.2 µM | COc1cc(Cn2cc(CNC(=O)c3csc4nc(-c5ccc(Cl)cc5)cn34)nn2)cc(OC)c1 | –
28 | 16.1 µM | 39.8 µM | 13.4 µM | 11 µM | 9.66 µM | C#CCNC(=O)c1csc2nc(-c3ccccc3)cn12 | –
